Results on 50 compounds are retold here after ChEMBL document CHEMBL1944627, “[¹⁸F]GE-180: a novel fluorine-18 labelled PET tracer for imaging Translocator protein 18 kDa (TSPO)” (Bioorg Med Chem Lett, 2012).

A short description of data set [1]: Metabolic stability in Sprague-Dawley rat brain assessed as compound remaining at 1 to 3 MBq, iv after 60 mins by HPLC analysis. Format: ADME, organism-based. Particulars: read-out: Stability. Summed up: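 Radiotracer was injected iv into rats. Brain and plasma were sampled at 10, 30 and 60 min post injection to follow metabolic fate. Brain radioactivity at 60 min is expressed as % parent tracer remaining.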

A further data set concerns Brain. Description: Biodistribution in Sprague-Dawley rat whole brain at 1 to 3 MBq, iv after 2 mins by gamma counting. The format is ADME, organism-based. Particulars: in vivo. Summed up: (§1)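 Tracer formulated in Dulbecco's PBS and given iv, about 1–3 MBq at 10 MBq/mL, under 4% isoflurane, to naive rats (n = 3). Animals were killed at set times after injection. Brain was dissected into regions including striatum and olfactory bulbs, and activity was counted by gamma counter. Values are % id/g, and regional ratios were taken between times or regions.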

The test system of the next data set is Rattus norvegicus. The data set is described as follows: Biodistribution in Sprague-Dawley rat olfactory bulbs at 1 to 3 MBq, iv after 30 mins by gamma counting. Format: ADME, organism-based, Olfactory bulb. Particulars: in vivo, 0.5 h. Summed up:
as §1

A short description of data set [2]: Ratio of drug uptake in striatum in Sprague-Dawley rat at 1 to 3 MBq, iv after 2 mins to drug uptake in striatum in Sprague-Dawley rat at 1 to 3 MBq, iv after 30 mins. Particulars: in vivo.
Data set [3] can be described thus: Ratio of drug uptake in olfactory bulb to striatum in Sprague-Dawley rat at 1 to 3 MBq, iv after 30 mins by gamma counting. Particulars: in vivo, 0.5 h.
The target in another data set is Translocator protein (Rattus norvegicus, UniProt P16257). The data set is described as follows: Displacement of [3H]PK11195 from TSPO receptor in Wistar rat heart homogenate after 15 mins. The format is tissue-based.
Chain of Translocator protein (P16257 whole entry, looked up): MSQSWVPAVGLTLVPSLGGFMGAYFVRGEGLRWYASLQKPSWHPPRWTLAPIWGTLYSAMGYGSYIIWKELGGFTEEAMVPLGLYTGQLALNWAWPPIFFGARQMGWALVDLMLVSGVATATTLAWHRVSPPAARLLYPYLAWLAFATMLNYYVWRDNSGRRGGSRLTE
The nature of data set [4]: Lipophilicity, log D of the compound at pH 7.4. Format: physicochemical. Particulars: buffer.

Turning to `CCC(C)N([11CH3])C(=O)c1cc2ccccc2c(-c2ccccc2Cl)n1` (stereo not drawn), the remaining at 1 h in data set [1] was 100%. Besides, the Drug uptake in the data set on Brain is 0.28 % ID/g; with Rattus norvegicus it was 0.21 % ID/g.
The corresponding values for `CCN(CC)C(=O)[C@H]1CCCc2c1c1c(OC)cccc1n2CC[18F]` are 94%, 0.53 % ID/g and 0.45 % ID/g.
In the case of `CCN(CC)C(=O)[C@@H]1CCCc2c1c1c(OC)cccc1n2CC[18F]`, the Drug uptake is reported as 0.53 % ID/g with Brain and 0.23 % ID/g with Rattus norvegicus.
Consider `CCN(CC)C(=O)C1CCCc2c1c1ccccc1n2CC[18F]` (stereo not drawn), for which the Ratio in data set [2] worked out at 4.08; in data set [3] it was 3.25. Also, the remaining at 1 h in data set [1] came to 62%. Besides, the values for the Drug uptake in the data set with Brain and in the data set with Rattus norvegicus were 0.53 % ID/g and 0.39 % ID/g, respectively.
The corresponding values for `CCN(CC)C(=O)C1CCCc2c1c1cc(OC)ccc1n2CC[18F]` (stereo not drawn) are 4.25, 3.88, 76%, 0.39 % ID/g and 0.31 % ID/g.
On to `CCN(CC)C(=O)C1CCCc2c1c1ccc(OC)cc1n2CC[18F]` (stereo not drawn), for which the Ratio in data set [2] turned out to be 4; in data set [3], 4.33. Besides, the Drug uptake with Brain stood at 0.36 % ID/g; with Rattus norvegicus, 0.39 % ID/g.
With `CCOc1ccc2c(c1)c1c(n2CC[18F])CCCC1C(=O)N(CC)CC` (stereo not drawn), the results for the Ratio in data set [2] and in data set [3] were 3 and 2.5, respectively. The results for the Drug uptake in the data set on Brain and with Rattus norvegicus were 0.33 % ID/g and 0.25 % ID/g, respectively.
On to `CCN(CC)C(=O)C1CCCc2c1c1c(F)cccc1n2CC[18F]` (stereo not drawn), for which the remaining at 1 h in data set [1] is 93%. Also, the figures for the Drug uptake with Brain and with Rattus norvegicus were 0.5 % ID/g and 0.51 % ID/g, respectively.
The corresponding values for `CCN(CC)C(=O)C1CCCc2c1c1cc(F)ccc1n2CC[18F]` (stereo not drawn) are 84%, 0.56 % ID/g and 0.41 % ID/g.
For the compound `CCN(CC)C(=O)C1CCCc2c1c1ccc(F)cc1n2CC[18F]` (stereo not drawn), the Ratio is listed as 1.8 in data set [2] and 1.92 in data set [3]. Also, the Drug uptake with Brain was determined as 0.52 % ID/g; in the data set on Rattus norvegicus, 0.48 % ID/g.
On to `CCN(CC)C(=O)C1CCCc2c1c1cc(OC)c(F)cc1n2CC[18F]` (stereo not drawn), for which the Ratio in data set [2] is given as 4.17; in data set [3], 3.5. Moreover, the values for the Drug uptake with Brain and with Rattus norvegicus were 0.29 % ID/g and 0.21 % ID/g, respectively.
In the case of `CCN(CC)C(=O)C1CCCc2c1c1cc(F)c(OC)cc1n2CC[18F]` (stereo not drawn), the results for the Ratio in data set [2] and in data set [3] were 3 and 2.78, respectively. The Drug uptake in the data set on Brain is 0.33 % ID/g; in the data set with Rattus norvegicus, 0.25 % ID/g.
As for `O=C(C1CCCc2c1c1ccccc1n2CC[18F])N1CCCC1` (stereo not drawn), the Drug uptake in the data set on Brain is reported as 0.34 % ID/g; in the data set with Rattus norvegicus it was 0.12 % ID/g.
With `O=C(C1CCCc2c1c1ccccc1n2CC[18F])N1CCCCC1` (stereo not drawn), the remaining at 1 h in data set [1] turned out to be 83%. In addition, the Drug uptake with Brain is recorded as 0.51 % ID/g; with Rattus norvegicus it was 0.25 % ID/g.
Take `O=C(C1CCCc2c1c1ccccc1n2CC[18F])N1CCCCCC1` (stereo not drawn): the Ratio in data set [2] is given as 5.38; in data set [3], 4.13. Besides, the remaining at 1 h in data set [1] amounted to 79%. Besides, the Drug uptake is listed as 0.45 % ID/g in the data set with Brain and 0.33 % ID/g with Rattus norvegicus.
With `CCCN(C)C(=O)C1CCCc2c1c1ccccc1n2CC[18F]` (stereo not drawn), the Ratio worked out at 3.5 in data set [2] and 2.5 in data set [3]. Moreover, the Drug uptake in the data set with Brain was 0.39 % ID/g; in the data set with Rattus norvegicus it was 0.25 % ID/g.
As to `CC(C)N(C)C(=O)C1CCCc2c1c1ccccc1n2CC[18F]` (stereo not drawn), the Ratio in data set [2] is given as 4.54; in data set [3], 3.18. In addition, the remaining at 1 h in data set [1] was 74%. Also, the results for the Drug uptake in the data set with Brain and in the data set on Rattus norvegicus were 0.53 % ID/g and 0.35 % ID/g, respectively.
For `CCCN(CC)C(=O)C1CCCc2c1c1ccccc1n2CC[18F]` (stereo not drawn), the figures for the Ratio in data set [2] and in data set [3] were 1.77 and 2.09, respectively. In addition, the Drug uptake is reported as 0.45 % ID/g in the data set with Brain and 0.46 % ID/g with Rattus norvegicus.
The corresponding values for `CCCN(CCC)C(=O)C1CCCc2c1c1ccccc1n2CC[18F]` (stereo not drawn) are 2.39, 2.2, 0.49 % ID/g and 0.4 % ID/g.
For `CCCCCCN(CCCCCC)C(=O)C1CCCc2c1c1ccccc1n2CC[18F]` (stereo not drawn), the values for the Ratio in data set [2] and in data set [3] were 0.44 and 1.11, respectively. The Drug uptake was 0.06 % ID/g with Brain and 0.1 % ID/g with Rattus norvegicus.
Consider `COc1ccc(OC)c(CN(C(=O)CF)c2ccccc2Oc2ccccc2)c1`, for which the remaining at 1 h in data set [1] was 91%.
With `COc1ccc(OC)c(CN(C(=O)C[18F])c2ccccc2Oc2ccccc2)c1`, the Drug uptake with Brain was 0.74 % ID/g; in the data set with Rattus norvegicus, 0.49 % ID/g.
As for `CCN(CC)C(=O)C1CCCc2c1c1ccccc1n2CCF` (racemic), the Ki (commonly the dissociation constant of the complex between target and ligand, obtained from inhibition or displacement) on Translocator protein turned out to be 5.4 nM. The log distribution coefficient (logD) (as a rule, lipophilicity at a set pH, counting ionised and neutral species) in data set [4] is 2.78.
On the same counts, the results for `CCN(CC)C(=O)C1CCCc2c1c1cc(O)ccc1n2CCF` (racemic) are 135 nM and 1.7.
On the same counts, the results for `CCN(CC)C(=O)C1CCCc2c1c1c(OC)cccc1n2CCF` (racemic) are 2.4 nM and 2.95.
On the same counts, the results for `CCN(CC)C(=O)C1CCCc2c1c1cc(OC)ccc1n2CCF` (racemic) are 1.9 nM and 2.71.
Consider `CCN(CC)C(=O)C1CCCc2c1c1ccc(OC)cc1n2CCF` (racemic), for which the Ki at Translocator protein was found to be 5.5 nM. This compound had a logD in data set [4] of 2.41.
The corresponding values for `CCN(CC)C(=O)C1CCCc2c1c1c(OC)cc(OC)cc1n2CCF` (racemic) are 4.34 nM and 1.95.
The corresponding values for `CCOc1ccc2c(c1)c1c(n2CCF)CCCC1C(=O)N(CC)CC` (racemic) are 3.1 nM and 2.56.
The corresponding values for `CCN(CC)C(=O)C1CCCc2c1c1cc(F)ccc1n2CCF` (racemic) are 3.8 nM and 2.37.
`CCN(CC)C(=O)C1CCCc2c1c1ccc(F)cc1n2CCF` (racemic): on Translocator protein, the Ki was found to be 1.05 nM.
At Translocator protein, `CCN(CC)C(=O)C1CCCc2c1c1cc(OC)c(F)cc1n2CCF` (racemic) returned a Ki of 1.5 nM. In addition, in data set [4], the logD was found to be 2.38.
On the same counts, the results for `CCN(CC)C(=O)C1CCCc2c1c1cc(F)c(OC)cc1n2CCF` (racemic) are 3.1 nM and 2.08.
On the same counts, the results for `O=C(C1CCCc2c1c1ccccc1n2CCF)N1CCOCC1` (racemic) are 607 nM and 1.53.
For `O=C(C1CCCc2c1c1ccccc1n2CCF)N1CCCC1` (racemic), on Translocator protein, the Ki was found to be 503 nM. Besides, the logD in data set [4] amounted to 2.18.
On the same counts, the results for `O=C(C1CCCc2c1c1ccccc1n2CCF)N1CCCCC1` (racemic) are 18.3 nM and 2.53.
Take `O=C(C1CCCc2c1c1ccccc1n2CCF)N1CCCCCC1` (racemic): at Translocator protein, the Ki amounted to 4.4 nM. Also, in data set [4], the logD was determined as 2.35.
The corresponding values for `CCCN(C)C(=O)C1CCCc2c1c1ccccc1n2CCF` (racemic) are 2.2 nM and 1.99.
The corresponding values for `CC(C)N(C)C(=O)C1CCCc2c1c1ccccc1n2CCF` (racemic) are 4 nM and 2.2.
The corresponding values for `CC(C)N(C(=O)C1CCCc2c1c1ccccc1n2CCF)C(C)C` (racemic) are 1.7 nM and 2.28.
In turn, `CCCN(CC)C(=O)C1CCCc2c1c1ccccc1n2CCF` (racemic) displayed an inhibition constant (Ki) at Translocator protein of 0.38 nM.
Consider `CN(Cc1ccccc1)C(=O)C1CCCc2c1c1ccccc1n2CCF` (racemic), for which, on Translocator protein, the Ki turned out to be 1.3 nM. In addition, the logD in data set [4] was found to be 2.42.
On the same counts, the results for `CCCN(CCC)C(=O)C1CCCc2c1c1ccccc1n2CCF` (racemic) are 0.7 nM and 2.98.
`CCCCCCN(CCCCCC)C(=O)C1CCCc2c1c1ccccc1n2CCF` (racemic) displayed a Ki on Translocator protein of 0.7 nM. This compound also came in with a logD in data set [4] of 2.13.
`CN(C)C(=O)C1CCCc2c1c1ccccc1n2CCF` (racemic): the affinity on Translocator protein corresponds to a Ki of 502 nM. Further, in data set [4], the logD worked out at 1.7.
The corresponding values for `CCN(Cc1ccccc1)C(=O)C1CCCc2c1c1ccccc1n2CCF` (racemic) are 0.73 nM and 2.84.
On Translocator protein, `O=C(NCc1ccccc1)C1CCCc2c1c1ccccc1n2CCF` (racemic) displayed a Ki of 28.6 nM. The logD in data set [4] came to 2.47.
On the same counts, the results for `CN(Cc1ccccc1)C(=O)C1CCCc2c1c1cc(F)ccc1n2CCF` (racemic) are 1.45 nM and 3.1.
On the same counts, the results for `CC(C)N(C)C(=O)C1CCCc2c1c1cc(F)ccc1n2CCF` (racemic) are 8.23 nM and 2.72.
As for `CCN(CC)C(=O)C1CCCc2c1c1c(OC)cccc1n2CC[18F]` (racemic), the remaining at 1 h in data set [1] turned out to be 90%. Moreover, the Drug uptake in the data set on Brain is 0.52 % ID/g; in the data set with Rattus norvegicus it was 0.36 % ID/g.
